KCNQ1 pot = potentiators or activators of KCNQ1 channel, primary screen, cell-based, thallium flux, high-throughput. Potassium voltage-gated channel subfamily KQT member 1 (Homo sapiens), P51787. CHO-K1 KCNQ1, thallium flux FluxOR fluorescence; hits give high values. B-score at 10 µM. 310,000 compounds, 0.35% hits;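 active means fluorescence ratio B-score, a plate-corrected score, at least three library SD, with initial intensity B-score within 5 SD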
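assay system = KCNQ1-transfected CHO-K1 cells | medium = assay buffer with matched DMSO | probe or stimulus = depolarizing K+/Tl+ stimulus, K2SO4 and Tl2SO4 each 12.5 mM in 5x stock | dosing = single dose | incubation = dye 90 min, compound 20 min, room temperature | detection = kinetic FluxOR fluorescence, 10 s baseline plus 110 s post-stimulus | evaluation = ratio B score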
KCNQ1 block = inhibitors of human KCNQ1 channel, primary screen, cell-based, thallium flux, high-throughput. Potassium voltage-gated channel subfamily KQT member 1 (Homo sapiens), P51787. CHO-K1 KCNQ1, FluxOR thallium flux fluorescence; hits give high values. B-score at 10 µM. 310,000 compounds, 1.3% hits;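 active means compounds whose thallium flux B-score, printed positive for inhibition, exceeds three library SD while starting fluorescence stays within three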;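 further: channel opened by potassium depolarization with thallium stimulus after 20 min compound exposure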
hERG rescue = hERG rescue from dofetilide block, primary screen, cell-based, CHO-hERG, FluxOR thallium flux, dofetilide IC70. Voltage-gated inwardly rectifying potassium channel KCNH2 (Homo sapiens), Q12809. dofetilide IC70 present. activation (rescue from dofetilide block), less the hit threshold, % at 10 µM. 310,000 compounds, 0.51% hits. AID 1511, 2009;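 active means activation above the mean of controls blocked by dofetilide plus 5 SD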;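 further: thallium influx through hERG after potassium depolarization seen as dye fluorescence rise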
Target sequence (Q12809 whole entry, looked up): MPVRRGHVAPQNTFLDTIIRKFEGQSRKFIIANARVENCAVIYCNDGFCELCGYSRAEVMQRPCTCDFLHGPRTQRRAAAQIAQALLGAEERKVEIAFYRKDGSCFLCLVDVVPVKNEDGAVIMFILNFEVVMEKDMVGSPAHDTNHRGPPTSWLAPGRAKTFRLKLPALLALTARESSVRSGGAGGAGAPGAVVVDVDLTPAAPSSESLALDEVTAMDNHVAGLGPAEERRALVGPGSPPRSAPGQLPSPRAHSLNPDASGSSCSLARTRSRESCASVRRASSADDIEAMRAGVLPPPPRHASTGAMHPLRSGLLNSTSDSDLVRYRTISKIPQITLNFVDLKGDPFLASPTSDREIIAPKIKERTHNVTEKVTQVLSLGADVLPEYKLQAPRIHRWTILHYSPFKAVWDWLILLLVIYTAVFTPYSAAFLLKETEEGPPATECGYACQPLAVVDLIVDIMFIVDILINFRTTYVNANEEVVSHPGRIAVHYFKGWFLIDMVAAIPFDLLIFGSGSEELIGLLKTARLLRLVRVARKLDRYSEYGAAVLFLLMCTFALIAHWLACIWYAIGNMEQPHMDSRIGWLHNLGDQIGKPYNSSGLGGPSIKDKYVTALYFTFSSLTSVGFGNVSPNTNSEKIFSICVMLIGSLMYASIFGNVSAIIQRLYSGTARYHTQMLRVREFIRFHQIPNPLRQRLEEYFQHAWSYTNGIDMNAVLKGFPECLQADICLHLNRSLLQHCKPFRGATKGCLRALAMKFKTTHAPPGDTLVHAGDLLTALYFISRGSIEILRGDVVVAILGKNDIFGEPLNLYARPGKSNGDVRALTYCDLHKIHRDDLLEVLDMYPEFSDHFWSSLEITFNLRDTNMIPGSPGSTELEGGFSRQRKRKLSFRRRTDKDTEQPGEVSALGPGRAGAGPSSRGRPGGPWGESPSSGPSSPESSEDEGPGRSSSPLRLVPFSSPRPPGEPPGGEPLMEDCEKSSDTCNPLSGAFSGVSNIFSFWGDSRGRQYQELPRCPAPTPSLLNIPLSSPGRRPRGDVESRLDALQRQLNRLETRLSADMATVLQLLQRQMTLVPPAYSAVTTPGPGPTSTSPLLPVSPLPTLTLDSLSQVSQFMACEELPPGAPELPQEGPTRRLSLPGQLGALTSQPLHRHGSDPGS
KCNK9 inh = KCNK9 potassium channel inhibitors, primary screen, HEK293 cells, thallium flux; Potassium channel subfamily K member 9 (Homo sapiens), Q9NPC2; FluxOR thallium flux fluorescence; hits give low values; B-score at 10 µM; 310,000 compounds, 1.2% hits; AID 488922, 2010;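 active means ratio B-score over 3 SD below the library mean, with starting fluorescence within 5 SD of its mean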;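 further: negative B-score means less thallium flux so channel inhibition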
KCNK3 inh = human KCNK3 channel inhibitors, primary screen, CHO cells, FluxOR thallium flux, B-score. Potassium channel subfamily K member 3 (Homo sapiens), O14649. FluxOR fluorescence; hits give low values. B-score at 10 µM. 340,000 compounds, 0.84% hits. AID 602410, 2012;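 active means B-score under library mean minus 4 SD, starting fluorescence ratio at most library mean plus 5 SD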;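 further: more negative B-score means stronger inhibition of thallium flux through KCNK3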
Kir21 block = inhibitors of mouse Kir2.1 inward-rectifier potassium channel; B-score at 10 µM; HEK293-Kir2.1, FluxOR thallium flux fluorescence; hits give low values; 310,000 compounds, 0.85% hits; AID 1672, 2009; Inward rectifier potassium channel 2 (Mus musculus), P35561;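 active means fluorescence ratio B-score at or below minus 3 SD of library scores, with starting-brightness B-score within 2 SD, cut at about -4.2 in these data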;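 further: channel flux triggered by added potassium and thallium sulfate stimulus; B-score of peak minus minimum fluorescence over baseline after thallium stimulus; more negative B-score means stronger Kir2.1 block with less thallium influx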
KCNQ1 inh valid = KCNQ1 potassium channel inhibitors, confirmation, cell-based, Tl flux, duplicate; inhibition, % at 10 µM; AID 588353, 2011; KCNQ1 cell line, FluxOR thallium flux fluorescence; shares compounds with KCNQ1 block; 1,600 compounds, 93% hits;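 active means primary screen active, with duplicate mean exceeding buffer control mean plus 3 SD of buffer wells, cut at about 28% in these data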
CHO KCNQ1 ctr = thallium flux effects in parental CHO cells, counter-screen for KCNQ1 inhibitor project, cell-based, Tl flux. parental CHO-K1, FluxOR thallium flux fluorescence ratio; hits give low values; zero means no signal rise above baseline. 1,600 compounds, 21% hits. fluorescence ratio (Tl flux) at 10 µM. AID 588366, 2011. shares compounds with KCNQ1 block;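 active means mean of duplicate thallium-flux fluorescence ratios in parental host cells more than 5 SD below the buffer control mean, cut at about 0.38 in these data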;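 further: ratio is peak minus minimum fluorescence divided by baseline fluorescence; actives read low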
KCNQ1 ephys val = KCNQ1 channel inhibitors, confirmation, orthogonal assay, cell-based, automated electrophysiology. KCNQ1-CHO cells, automated patch clamp current. AID 624120, 2012. 490 compounds, 20% hits. calls only at 10 µM. shares compounds with KCNQ1 block;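 active means KCNQ1 current drop exceeding 3 SD of negative control wells, seen in both duplicate runs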;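 further: steady state current during a 2 s step from -80 to +40 mV; negative values mean current inhibition and positive values mean potentiation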
KCNQ2 inh = KCNQ2 channel inhibition, selectivity assay for KCNQ1 inhibitor project, cell-based | 1,600 compounds, 71% hits | AID 651746, 2012 | shares compounds with KCNQ1 block | KCNQ2 cells, FluxOR thallium flux fluorescence | inhibition, % at 10 µM;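 active means mean percent inhibition of the KCNQ2 thallium signal more than 5 SD above the buffer-only control wells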;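 further: KCNQ2 expressed in CHO cells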
KCNQ1-KCNE1 inh = KCNQ1/KCNE1 channel inhibition, selectivity assay for KCNQ1 inhibitor project, CHO-K1 cells, thallium flux, FluxOR; AID 652147, 2013; inhibition, % at 10 µM; FluxOR thallium flux fluorescence; 1,600 compounds, 77% hits; shares compounds with KCNQ1 block;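 active means mean percent inhibition of duplicate wells above the buffer-only control mean plus 3 SD of those controls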
Each line names hits and unclear results; the compound was inactive in the other large screens (follow-up assays come after a bar, where shown). This is a sample that favours compounds with a hit; in the whole collection about 3.7% have one here.

Cc1ccc(OCCN2CCN(c3ncnc4sc(C)c(C)c34)CC2)cc1	KCNQ1 block 11, KCNK3 inh -11 | KCNQ1 inh valid 126 | CHO KCNQ1 ctr 0.37 | KCNQ2 inh 140% | KCNQ1-KCNE1 inh 108%
O=C(Nc1ccc(F)cc1)c1cc(S(=O)(=O)Nc2ccc(F)cc2)cs1	KCNQ1 block 7 | KCNQ1 inh valid 66 | CHO KCNQ1 ctr inactive | KCNQ2 inh 62% | KCNQ1-KCNE1 inh inactive
O=C(N1CCCCCC1)N1CCN(S(=O)(=O)c2cccc([N+](=O)[O-])c2)CC1	none
CCN(CC)S(=O)(=O)c1ccc(/C=C/C(=O)OCC(=O)NCc2cccs2)cc1	none (no result: KCNQ1 pot, KCNQ1 block, hERG rescue, KCNK9 inh, Kir21 block)
O=C(NCc1ccco1)c1cccc(Nc2nc3ccc(Br)cc3[nH]2)c1	KCNQ1 block 8 | KCNQ1 inh valid 163 | CHO KCNQ1 ctr 0.33 | KCNQ2 inh 128% | KCNQ1-KCNE1 inh active
CCN(CC)CCNC(C(=O)Nc1ccc([N+](=O)[O-])cc1Br)c1ccccc1 (stereo unspecified)	none
COc1ccc(S(=O)(=O)C(C#N)c2nc3ccccc3nc2N2CCCC(C)C2)cc1 (stereo unspecified)	KCNQ1 block 9 | KCNQ1 inh valid 124.5 | CHO KCNQ1 ctr inactive | KCNQ1 ephys val inactive | KCNQ2 inh 106.0% | KCNQ1-KCNE1 inh 126.0%
Cc1ccc(Cn2nnc3c(=O)[nH]c(C4CCN(C(=O)Cc5cccs5)CC4)nc32)cc1	KCNQ1 block 7 | KCNQ1 inh valid inactive | CHO KCNQ1 ctr inactive | KCNQ2 inh inactive | KCNQ1-KCNE1 inh inactive
CN(CC(=O)Nc1c(Cl)cccc1Cl)C(=O)c1n[nH]c2ccccc12	none
Cc1cccc(S(=O)(=O)c2c(C)cc(C)[nH]c2=O)c1	none
CC(=O)c1ccc(Nc2nc(NCCO)nc(OC(C(F)(F)F)C(F)(F)F)n2)cc1	KCNQ1 block 8 | KCNQ1 inh valid 85 | CHO KCNQ1 ctr inactive | KCNQ2 inh inactive | KCNQ1-KCNE1 inh 114%
Fc1ccc(CCNC(=S)Nc2ccc(F)c(Cl)c2)cc1	KCNQ1 block 9 | KCNQ1 inh valid 48.5 | CHO KCNQ1 ctr inactive | KCNQ2 inh inactive | KCNQ1-KCNE1 inh inactive
C=CCn1c(=NC(=O)CC)n(C)c2ccccc21	none
Fc1ccc(NC(=S)Nc2ccccc2N2CCOCC2)cc1Cl	KCNQ1 block 9, Kir21 block -7.4 | KCNQ1 inh valid inactive | CHO KCNQ1 ctr inactive | KCNQ2 inh inactive | KCNQ1-KCNE1 inh inactive
CCOC(=O)c1ccc(NC(=O)c2nc[nH]c2C(=O)N(C)Cc2ccccc2)cc1	none
Oc1ccccc1N=Nc1ccccc1O	KCNQ1 block 13 | KCNQ1 inh valid 61.5 | CHO KCNQ1 ctr inactive | KCNQ2 inh inactive | KCNQ1-KCNE1 inh inactive
CN(C)CCNC(=O)/C(=C/c1ccc(-c2ccc(Cl)cc2)o1)NC(=O)c1ccccc1	none
O=C1CCC(C(=O)N(CCO)Cc2ccccc2)CN1CC1CCCCC1 (stereo unspecified)	none
O=C1CCC(=O)c2ccc3c4c(ccc1c24)CC3	none (no result: KCNQ1 pot, KCNQ1 block, hERG rescue, KCNK9 inh, Kir21 block)
CS(=O)(=O)c1ncc(Cl)c(C(=O)Nc2ccc(OC(F)F)cc2)n1	KCNQ1 block 6, Kir21 block -5.3 | KCNQ1 inh valid 74 | CHO KCNQ1 ctr 0.34 | KCNQ2 inh inactive | KCNQ1-KCNE1 inh 118%
Cc1ccc(S(=O)(=O)c2ccc([N+](=O)[O-])cn2)cc1	none
c1ccc(CCNc2ccnc3cc4ccccc4cc23)cc1	KCNQ1 block 10, KCNK9 inh -7.34, Kir21 block -7.17 | KCNQ1 inh valid 129.5 | CHO KCNQ1 ctr 0.377 | KCNQ2 inh 81.3% | KCNQ1-KCNE1 inh 118.0%
CCOC(=O)c1c(C)[nH]c(C)c1S(=O)(=O)N(C)CC(=O)NCc1ccc(C)cc1	none
Cc1cccc(NC(=S)NCCSc2ccc(Cl)cc2)c1	KCNQ1 block 8 | KCNQ1 inh valid 82 | CHO KCNQ1 ctr inactive | KCNQ2 inh 60% | KCNQ1-KCNE1 inh 96%
S=C(NCc1cccs1)Nc1ccccc1	none
Cc1noc(-c2ccccc2)c1NC(=O)Nc1ccccc1	none
c1coc(C2=NC(c3ccco3)C(c3ccco3)N2)c1 (stereo unspecified)	none (no result: KCNQ1 pot, KCNQ1 block, hERG rescue, KCNK9 inh, Kir21 block)
CCc1c(C#N)c(SCCC(=O)Nc2cccc(OC)c2)nc2c1C(=O)CC(C)(C)C2	KCNQ1 block 7 | KCNQ1 inh valid 108.0 | CHO KCNQ1 ctr inactive | KCNQ1 ephys val inactive | KCNQ2 inh 99.0% | KCNQ1-KCNE1 inh 129.0%
COc1ccc(S(=O)(=O)NCCSc2ccccc2)cc1OC	none
O=C(Nc1ccccc1Cl)C(Cl)C(=O)c1ccccc1 (stereo unspecified)	none (no result: KCNQ1 pot, KCNQ1 block, hERG rescue, KCNK9 inh, Kir21 block)
Cn1ccnc1C(=O)c1ccc(NN)c([N+](=O)[O-])c1	none
CCOC(=O)N1CCN(CC(O)COCCC23CC4CC(CC(C4)C2)C3)CC1 (stereo unspecified)	none
Cc1cn(CC(=O)NCCN2CCOCC2)c(=O)[nH]c1=O	none (no result: KCNQ1 pot, KCNQ1 block, hERG rescue, KCNK9 inh, Kir21 block)
CSc1nc2ccc(NS(=O)(=O)c3ccc(Cl)s3)cc2s1	KCNQ1 block 7 | KCNQ1 inh valid 103 | CHO KCNQ1 ctr inactive | KCNQ2 inh inactive | KCNQ1-KCNE1 inh 70%
COc1ccc(CN(C)C(=O)c2ccc(OCC(=O)Nc3cccc(C(F)(F)F)c3)c(OC)c2)c(OC)c1	none
COc1cccc(C(=O)Nc2ccc(Cl)c(C(F)(F)F)c2)c1	KCNQ1 block 9 | KCNQ1 inh valid 136 | CHO KCNQ1 ctr 0.37 | KCNQ2 inh 130% | KCNQ1-KCNE1 inh 78%
Cc1ccc(NC(=S)N2CCC(C(=O)c3ccc(F)cc3)CC2)cc1C	none (no result: KCNQ1 pot, KCNQ1 block, hERG rescue, KCNK9 inh, Kir21 block)

Assay outcomes: PubChem, Johns Hopkins Ion Channel Center
